# IDE cell inh: inhibitors of human insulin-degrading enzyme in cells; P14735; HEK cells, FAbetaB cleavage, fluorescence polarization; inhibition, % at 5.59 µM; 0.41% of 320,000 active; AID 434962;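 active = percent inhibition above the average of all tested compounds plus 3 SD, set per screening campaign, cut at about 16% in these data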;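 note: IDE supplied by intact live HEK cells; FP after avidin binding of uncleaved biotin substrate so inhibition keeps polarization high; 0% = DMSO wells and 100% = 60 µM reference IDE inhibitor Ii1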
# TPT1 inhibitor: blocks Candida albicans tRNA 2'-phosphotransferase; 0.81% of 300,000 active; inhibition, % at 5 µM; recombinant caTPT1, FP RNA substrate dephosphorylation;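 active = inhibition above the mean of all tested compounds plus 3 SD, set per screening campaign, cut at about 24% in these data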;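 note: plate controls were DMSO alone for no effect and ferristatin control at 100 nM for full effect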
# HNF4A DNA FP: change in binding of human HNF4 alpha to DNA; 0.3% of 360,000 active; HNF4a-FITC DNA binding, fluorescence polarization, 1 h; P41235; activity change, % at 10 µM; in the data active = activity change above about 30%, passing the limit was not always enough
# Rpn11 inh: inhibitors of human proteasome Rpn11; 0.59% of 360,000 active; AID 588493; human 26S proteasome, Ub4-pepOG fluorescence polarization; 20S core pre-blocked with epoxomicin; inhibition, % at 20 µM; O00487;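 active = inhibition at 20 µM, scaled to each plate's controls, above about 33%, limit read from the data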
# IDE act: IDE (human) activation, cell-based; HEK cells, FAbeta-B cleavage, fluorescence polarization; 0% vehicle, 100% cell-free pure enzyme wells; activation, % at 5.96 µM; P14735; 0.073% of 340,000 active;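 active = activation above the mean of all tested compounds plus 3 SD, set per screening campaign, cut at about 17% in these data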
# CSN deneddyl inh: blocks human CSN-mediated cullin deneddylation; Q92905; Purified CSN, SCF-Nedd8-OG deneddylation, fluorescence polarization; inhibition, % at 12.5 µM; 0.38% of 360,000 active;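 active = pattern-corrected inhibition above about 35%, with an unprinted fluorescence ratio check between 0.5 and 1.5, limit read from the data, passing the limit was not always enough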;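 note: 0% = enzyme with substrate and 100% = substrate without enzyme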
# Target sequence (Q92905 whole entry, looked up, one chain of several): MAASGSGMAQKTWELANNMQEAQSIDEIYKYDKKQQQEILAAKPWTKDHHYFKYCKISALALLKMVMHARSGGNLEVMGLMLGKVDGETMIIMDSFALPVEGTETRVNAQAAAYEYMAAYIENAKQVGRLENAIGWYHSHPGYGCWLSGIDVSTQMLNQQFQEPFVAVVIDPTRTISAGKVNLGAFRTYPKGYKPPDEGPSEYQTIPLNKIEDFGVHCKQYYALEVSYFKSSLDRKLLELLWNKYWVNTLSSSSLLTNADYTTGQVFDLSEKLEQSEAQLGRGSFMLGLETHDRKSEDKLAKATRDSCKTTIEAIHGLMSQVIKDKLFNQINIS
#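 Detection – fluorescence polarization · System – HEK293T-derived human Csn5 enzyme · Controls – substrate-only high control, full reaction low control · Timing – 90 min, room temperature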
# caTPT1 confirm: TPT1 (C. albicans) inhibition, confirmation. 74% of 2,400 active. shares compounds with TPT1 inhibitor. inhibition, % at 5 µM. recombinant caTPT1, fluorescence polarization, RNase T1 coupled;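 active = inhibition above the primary screen limit, the mean inhibition of all tested compounds plus 3 SD, cut at about 25% in these data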
# RNase T1 inh: counter-screen for TPT1 inhibitors: inhibitors of Aspergillus oryzae RNase T1 | shares compounds with TPT1 inhibitor | 83% of 2,400 active | inhibition, % at 5 µM | RNase T1 cleavage, fluorescence polarization, 1536-well;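 active = inhibition above the solvent-only control well mean plus 3 SD, limit set per screening run, cut at about 23% in these data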;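 note: plate controls were DMSO wells with enzyme for no effect and wells without RNase T1 for full effect; inhibitors block cleavage so intact labeled substrate keeps polarization high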
# Starred values were filed as active, the others as inactive; x = no result given. Rows were chosen to be rich in hits. Some 1.7% of all compounds tested hit in one or more screens of this group.
SMILES,IDE cell inh,TPT1 inhibitor,HNF4A DNA FP,Rpn11 inh,IDE act,CSN deneddyl inh,caTPT1 confirm,RNase T1 inh
COc1ccc(NC(=O)C2CCCN(c3nn4c(=O)cc(C)nc4s3)C2)c(OC)c1 (stereo not given),11,-6,3,0,-3,-1,x,x
CCc1cc(=O)oc2c3c(cc(OCC(=O)Nc4cccnc4)c12)OC(C)(C)CC3,0,0,5,0,-2,1,x,x
CCn1c(/C=C/Nc2ccccc2)[n+](CC)c2ccc(Cl)cc21,-3,9,2,12,1,3,x,x
CN(C)c1ccc(/C=C2/SC(=O)N(CCN=C3NS(=O)(=O)c4ccccc43)C2=O)cc1,16,33*,11,-25,-10,4,28*,38*
Cc1cccc(N2CC(C(=O)Nc3cccc(S(=O)(=O)N4CCCCC4)c3)CC2=O)c1C (stereo not given),-2,x,2,1,3,-8,x,x
O=C(NCc1ccccc1)c1cc(S(=O)(=O)N2CCOCC2)ccc1F,-1,48*,17,28,3,9,40*,52*
O=C1/C(=C\c2ccc(-c3ccccc3Cl)o2)SC(=S)N1CC1CCCO1 (stereo not given),1,27*,-9,0,2,7,48*,61*
NC(=O)c1ncn([C@@H]2O[C@H](CNCc3cc(Cl)ccc3OCc3ccc(Cl)cc3)[C@@H](O)[C@H]2O)n1,x,x,1,-4,6,-6,x,x
CCN(CC)c1ccc(/C=C2/C(=O)ON=C2C)cc1,12,117*,9,x,-24,29,132*,134*
C=CC(=O)Nc1cccc(Oc2ccnc(Nc3ccc(N4CCN(C)CC4)cc3)n2)c1,x,x,23,29,0,7,x,x
Cc1cc(=O)oc2c3c4c(cc12)OCCN4CCC3,-1,30*,6,-10,-4,-3,13,22*
CSc1nc(-c2ccc(N(C)C)cc2)c(C#N)c(=O)n1C,7,31*,5,3,-8,4,41*,52*
CCCCC(CCCC)=N/N=C/c1c(O)n(CC)c2cc(C3=NNC(=O)CC3)ccc12,4,34*,20,x,2,-3,17,22*
COc1ccc(C2CC(c3ccccc3)=NN2c2ccc(/C=N/NC(=O)c3ccncc3)cc2)cc1 (stereo not given),-2,66*,2,5,-5,2,52*,68*
CC(=O)c1ccc(N2CCN(C(=S)Nc3ccccc3)CC2)cc1,4,2,-1,-3,-2,2,x,x
CC1CCC(N(CCCN)Cc2ccco2)CC1C (stereo not given),-1,-1,3,-13,1,-1,x,x
CCn1c(O)c(/C=N/N=C2CCCCC2)c2cc(C3=NNC(=O)CC3)ccc21,-5,37*,12,30,2,12,23,36*
O=C(NCCN1CCOCC1)c1ccccc1[N+](=O)[O-],-1,2,0,-1,-1,1,x,x
COc1ccccc1NC(=O)C(=N\O)/C(C)=N/O,-3,2,-7,-4,1,-2,x,x
Clc1cccc(Nc2nc(-c3ccncc3)nc3ccccc23)c1,0,2,8,7,4,0,x,x
CC(=O)Nc1ccc(N=Cc2c(O)c(C(=O)Nc3ccccc3)cc3ccccc23)cc1,-3,121*,x,x,x,x,109*,107*
C=CCn1c(SCc2nc3sc(C(=O)O)c(C)c3c(=O)[nH]2)nnc1-c1ccc(F)cc1,10,-1,1,-3,6,3,x,x
CCN(CC)c1ccc(C=C2C(=O)OC3(CCCCC3)OC2=O)cc1,-1,101*,10,x,-5,26,166*,156*
O=C(Nc1ccccc1O)c1nc(Cl)ccc1Cl,4,6,3,-3,6,2,x,x
Cc1ccc(-c2nc3sc(C#N)c(N)n3c(=O)c2C#N)cc1,10,24*,30,x,-5,29,35*,48*
